We go through 2 compounds from ChEMBL document CHEMBL1122384, “Synthesis and evaluation of 24-(isopropyl[75Se]seleno)chol-5-en-3 beta-ol” (J Med Chem, 1983).

What all share (format): functional
The nature of test [1]: Adrenal/Tissue ratio calculated from percent dose per gram of tissue determined after 1 day intravenous administration from kidney. In short, it runs like this: (§1)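 Female Fischer 344 rats (160–180 g), fed ad libitum. Steroid dissolved in EtOH, formulated in Tween 80–EtOH–saline, 5–10 μCi in 1 mL given into a lateral tail vein under light Et₂O anesthesia. Organs removed 1 day post-injection, rinsed, blotted, weighed and gamma counted, 3 rats per time point. Ratios taken from adrenal vs tissue % dose/g.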

Test [2] can be described thus: Adrenal/Tissue ratio calculated from percent dose per gram of tissue determined after 1 day intravenous administration from blood. Put shortly: as §1
A short description of test [3]: Adrenal/Tissue ratio calculated from percent dose per gram of tissue determined after 1 day intravenous administration from ovaries. Put shortly:
as §1

The nature of test [4]: Adrenal/Tissue ratio calculated from percent dose per gram of tissue determined after 1 day intravenous administration from liver. Put shortly: as §1
The nature of test [5]: Adrenal/Tissue ratio calculated from percent dose per gram of tissue determined after 1 day intravenous administration from lung. Put shortly: as §1
Test [6] in a line: Adrenal/Tissue ratio calculated from percent dose per gram of tissue determined after 1 day intravenous administration from spleen. Put shortly: as §1

Turning to `CC(C)CCCC(C)C1CCC2C3CC(CI)C4=C(CCC(O)C4)C3CCC12C` (stereo not given), the Ratio in test [1] is reported as 107.8; in test [2], 92.1; in test [3], 3; in test [4], 52.2.
Turning to `C[Se]C[C@@H]1CC2C(CCC3(C)C(C(C)CCCC(C)C)CCC23)C2=C1CC(O)CC2` (stereo not given in full) [SCINTIDREN], the Ratio in test [5] is 28.9; in test [1], 52.5; in test [2], 105; in test [3], 3.2; in test [6] it was 27.1; in test [4], 42.
